Assay results as given in ChEMBL document CHEMBL1133502, “Thio- and oxoflavopiridols, cyclin-dependent kinase 1-selective inhibitors: synthesis and biological effects” (J Med Chem, 2000).

Key:
[1] = Inhibition of Mitogen-activated protein kinase; parameters: species or system Xenopus laevis
[2] = Inhibition of PKA kinase; parameters: species or system Bos taurus
Outline: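 Bovine heart PKA (2 units) with 500 ng GST-TK fusion substrate and 25 μM [32P]ATP, in 50 mM Tris pH 7.5, 10 mM MgCl2. Incubated 1 h at 30 °C. Read-out by TCA precipitation.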

Protein kinase C (PKC) = assay: Inhibition of rat brain PKC kinase
Outline: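 Commercial PKC assay system run at 20 μM ATP. Read-out by spotting onto p81 phosphocellulose.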

[3] = target: Epidermal growth factor receptor (Homo sapiens, UniProt P00533); assay: Inhibition of Epidermal growth factor receptor
Epidermal growth factor receptor, sequence (P00533 whole entry): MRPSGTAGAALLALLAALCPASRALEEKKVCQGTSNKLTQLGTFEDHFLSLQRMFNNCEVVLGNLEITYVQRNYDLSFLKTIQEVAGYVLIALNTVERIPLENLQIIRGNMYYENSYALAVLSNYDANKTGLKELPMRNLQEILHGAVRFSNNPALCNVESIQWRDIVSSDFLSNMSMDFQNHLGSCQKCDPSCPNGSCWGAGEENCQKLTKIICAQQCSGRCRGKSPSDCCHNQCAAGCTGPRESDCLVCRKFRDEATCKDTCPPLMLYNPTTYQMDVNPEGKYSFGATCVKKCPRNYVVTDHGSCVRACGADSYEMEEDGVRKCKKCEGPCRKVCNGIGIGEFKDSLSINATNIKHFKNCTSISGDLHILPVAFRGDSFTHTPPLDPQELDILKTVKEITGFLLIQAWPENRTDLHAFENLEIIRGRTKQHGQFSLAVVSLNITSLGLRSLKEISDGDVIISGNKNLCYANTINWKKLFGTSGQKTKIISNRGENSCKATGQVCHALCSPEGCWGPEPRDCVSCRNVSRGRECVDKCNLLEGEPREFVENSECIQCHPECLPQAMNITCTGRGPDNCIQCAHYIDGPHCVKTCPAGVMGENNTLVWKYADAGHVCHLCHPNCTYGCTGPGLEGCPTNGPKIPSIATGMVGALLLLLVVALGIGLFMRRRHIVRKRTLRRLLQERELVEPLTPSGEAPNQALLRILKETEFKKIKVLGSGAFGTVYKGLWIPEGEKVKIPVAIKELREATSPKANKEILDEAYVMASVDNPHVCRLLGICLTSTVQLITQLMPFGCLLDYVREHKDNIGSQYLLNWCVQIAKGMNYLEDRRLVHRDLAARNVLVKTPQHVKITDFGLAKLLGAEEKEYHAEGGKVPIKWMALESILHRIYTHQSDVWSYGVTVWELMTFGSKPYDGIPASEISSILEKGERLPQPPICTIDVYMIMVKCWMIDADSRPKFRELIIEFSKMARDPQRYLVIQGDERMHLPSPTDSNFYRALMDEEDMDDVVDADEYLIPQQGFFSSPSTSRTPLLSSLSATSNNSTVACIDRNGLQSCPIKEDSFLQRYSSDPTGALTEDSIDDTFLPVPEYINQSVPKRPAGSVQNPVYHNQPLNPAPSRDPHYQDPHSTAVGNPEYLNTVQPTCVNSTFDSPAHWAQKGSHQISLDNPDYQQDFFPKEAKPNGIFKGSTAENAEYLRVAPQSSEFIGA

[4] = target: Cyclin-dependent kinase 2/cyclin E (Homo sapiens, UniProt P24941); assay: Inhibition of Cyclin-dependent kinase 2-cyclin E; type: protein-complex assay
[5] = target: Cyclin-dependent kinase 1/cyclin B1 (Homo sapiens, UniProt P06493); type: protein-complex assay
Cyclin-dependent kinase 1/cyclin B1, sequence (P06493 whole entry): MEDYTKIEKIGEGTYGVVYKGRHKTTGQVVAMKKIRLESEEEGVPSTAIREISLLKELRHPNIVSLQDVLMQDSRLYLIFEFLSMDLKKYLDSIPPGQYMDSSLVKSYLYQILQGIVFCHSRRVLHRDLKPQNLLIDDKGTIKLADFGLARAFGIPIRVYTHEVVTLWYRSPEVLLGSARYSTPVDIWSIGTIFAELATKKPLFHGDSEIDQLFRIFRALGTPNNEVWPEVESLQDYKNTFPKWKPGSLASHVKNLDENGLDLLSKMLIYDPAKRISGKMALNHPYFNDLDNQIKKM
Cyclin-dependent kinase 1/cyclin B1, sequence (P14635 whole entry, further chain): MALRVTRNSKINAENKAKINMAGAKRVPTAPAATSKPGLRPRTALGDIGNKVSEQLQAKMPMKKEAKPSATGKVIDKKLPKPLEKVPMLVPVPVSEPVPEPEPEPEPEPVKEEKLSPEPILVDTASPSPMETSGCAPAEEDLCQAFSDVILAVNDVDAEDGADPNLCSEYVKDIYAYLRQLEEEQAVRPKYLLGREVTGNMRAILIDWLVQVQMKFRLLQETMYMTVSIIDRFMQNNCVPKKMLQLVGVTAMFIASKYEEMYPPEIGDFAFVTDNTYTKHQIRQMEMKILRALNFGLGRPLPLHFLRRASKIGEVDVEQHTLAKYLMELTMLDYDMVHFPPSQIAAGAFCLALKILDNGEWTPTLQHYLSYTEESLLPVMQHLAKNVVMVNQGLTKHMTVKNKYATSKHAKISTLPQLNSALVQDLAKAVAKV

[6] = target: Cyclin-dependent kinase 4/cyclin D1 (Homo sapiens, UniProt P11802); assay: Inhibition of Cyclin-dependent kinase 4-cyclin D1; type: protein-complex assay
Cyclin-dependent kinase 4/cyclin D1, sequence (P11802 whole entry): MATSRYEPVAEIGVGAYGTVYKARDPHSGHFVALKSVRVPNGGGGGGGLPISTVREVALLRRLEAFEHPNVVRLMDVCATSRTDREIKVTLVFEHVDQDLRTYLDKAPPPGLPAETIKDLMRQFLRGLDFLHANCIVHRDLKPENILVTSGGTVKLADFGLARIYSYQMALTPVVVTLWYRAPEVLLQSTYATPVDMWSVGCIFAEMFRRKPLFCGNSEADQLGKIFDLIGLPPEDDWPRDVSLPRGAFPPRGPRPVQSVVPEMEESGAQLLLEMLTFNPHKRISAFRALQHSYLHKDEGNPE
Cyclin-dependent kinase 4/cyclin D1, sequence (P24385 whole entry, further chain): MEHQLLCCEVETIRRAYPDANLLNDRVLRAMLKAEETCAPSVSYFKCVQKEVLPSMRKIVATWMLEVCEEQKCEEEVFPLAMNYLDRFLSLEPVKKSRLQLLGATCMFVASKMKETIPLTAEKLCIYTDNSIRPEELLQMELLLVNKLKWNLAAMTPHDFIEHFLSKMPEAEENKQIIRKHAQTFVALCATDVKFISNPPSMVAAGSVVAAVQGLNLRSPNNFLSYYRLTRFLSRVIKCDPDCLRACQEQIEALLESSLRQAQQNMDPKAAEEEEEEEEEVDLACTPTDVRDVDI

[7] = Inhibition of Cyclin-dependent kinase 1-cyclin A; parameters: species or system Homo sapiens
[8] = target: Cyclin-dependent kinase 2/cyclin A (Homo sapiens, UniProt P24941); assay: Inhibition of Cyclin-dependent kinase 2-cyclin A; type: protein-complex assay
A2780 = assay: cells; conditions: Homo sapiens
MIA PaCa-2 = assay: cells; conditions: Homo sapiens
PC-3 = assay: cells; conditions: Homo sapiens
HCT-116 = assay: cells; conditions: Homo sapiens

Row | IC50 [1] [µM] | IC50 [2] [µM] | IC50 (Protein kinase C (PKC)) [µM] | IC50 [4] [µM] | IC50 [5] [nM] | IC50 [6] [µM] | SMILES | other results
1 | > 25 | > 50 | > 50 | – | – | – | CN1CC[C@H](c2c(O)cc(O)c3c(=O)cc(Oc4ccccc4Cl)oc23)[C@H](O)C1 | IC50 [3]: > 50 µM
2 | – | – | – | 9.69 | 2500 | 3.7 | CN1CCC(c2c(O)cc(O)c3c(=O)cc(N4CCCCC4)oc23)C(O)C1 (racemic) | –
3 | – | – | – | 3.93 | 460 | 2.06 | CCSc1cc(=O)c2c(O)cc(O)c(C3CCN(C)CC3O)c2o1 (racemic) | –
4 | – | – | – | 40.4 | 6400 | 82.5 | Cc1cc(C)nc(Sc2cc(=O)c3c(O)cc(O)c(C4CCN(C)CC4O)c3o2)n1 (racemic) | –
5 | – | – | – | 1.07 | 80 | 2.07 | CN1CCC(c2c(O)cc(O)c3c(=O)cc(SC(C)(C)C)oc23)C(O)C1 (racemic) | –
6 | 94 | 260 | 160 | – | – | 1000 | COC(=O)[C@@]1(Cc2ccc(O)c(CC=C(C)C)c2)OC(=O)C(O)=C1c1ccc(O)cc1 [BUTYROLACTONE I] | IC50 [3]: 590 µM
7 | – | – | – | > 25 | 16300 | > 25 | CN1CCC(c2c(O)cc(O)c3c(O)c/c(=N\c4ccccc4)oc23)C(O)C1 (racemic) | –
8 | 30 | 2000 | 1000 | – | – | – | Cn1cnc2c(NCc3ccccc3)nc(NCCO)nc21 [OLOMOUCINE] | –
9 | 19 | > 50 | 14 | – | – | – | CN1CC[C@H](c2c(O)cc(O)c3c(=O)cc(-c4ccccc4Cl)oc23)[C@H](O)C1 [ALVOCIDIB] | IC50 [7]: 50 nM
10 | – | – | – | 6.59 | 440 | 4.1 | CN1CCC(c2c(O)cc(O)c3c(=O)cc(Sc4ccccc4)oc23)C(O)C1 (racemic) | –

Row | SMILES | IC50 [1] [µM] | IC50 [2] [µM] | IC50 (Protein kinase C (PKC)) [µM] | IC50 [4] [µM] | IC50 [5] [nM] | IC50 [6] [µM] | other results
11 | CN1CC[C@H](c2c(O)cc(O)c3c(=O)cc(Sc4ccccc4Cl)oc23)[C@H](O)C1 (stereo in doubt; 21) | – | – | – | 4.4 | 6100 | > 25 | –
12 | CN1CC[C@H](c2c(O)cc(O)c3c(=O)cc(Sc4ccccc4Cl)oc23)[C@H](O)C1 (stereo in doubt; 16) | > 25 | > 50 | 16.1 | 2.1 | 110 | 16.2 | IC50 [8]: 1500 nM; IC50 [7]: 160 nM; IC50 [3]: > 50 µM; IC50 (A2780): 870 nM; IC50 (MIA PaCa-2): 30 nM; IC50 (PC-3): 20 nM; IC50 (HCT-116): 210 nM
